ChEMBL document CHEMBL1147571, “Synthesis and biological evaluation of benzamides and benzamidines: structural requirement of a pyrimidine ring for inhibition of EGFR tyrosine kinase” (Bioorg Med Chem Lett, 2004)

Each compound was assayed on A-431 (assay: Cytotoxic effect on A431 human epidermoid carcinoma cells (No response to 1 mM)).
Assay type: functional, cell-based
Summary of the method: (§1)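 A431 human epidermoid carcinoma cells exposed to compounds up to 1.0 mM and scored for cell growth inhibition. The IC50 is the compound concentration giving 50% growth inhibition. Where 50% inhibition was not reached at 1.0 mM, that is recorded instead of a value.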

Q: How did the IC50 turn out when `COc1cc(N)c(C(=O)NC2CCCCC2)cc1OC` was run?
A: Its IC50 is greater than 1000 µM.

Q: `COc1cc(N)c(C(=O)NC(C)c2ccccc2)cc1OC` (configuration not stated) was tested. Which IC50 did it give?
A: The IC50 was greater than 1000 µM.

Q: With `COc1cc(N)c(C(=O)Nc2ccc(F)c(Cl)c2)cc1OC` as the compound, how does the IC50 read?
A: Its IC50 is greater than 1000 µM.

Q: Which IC50 does the source give for `COc1cc(N)c(C(=O)Nc2ccccn2)cc1OC` here?
A: The IC50 was greater than 1000 µM.

Q: For `COc1cc(N)c(C(=O)Nc2ccncc2)cc1OC`, which IC50 is on record?
A: The IC50 was greater than 1000 µM.

Q: For `COc1cc(N)c(C(=O)Nc2cccnc2)cc1OC`, which IC50 is on record?
A: The IC50 was greater than 1000 µM.

Each compound was assayed on A-431 (assay: Cytotoxic effect on A431 human epidermoid carcinoma cells).
Assay type: functional, cell-based
Summary of the method: as §1

Q: For `COc1cc(N)c(C(=O)Nc2cccc(Br)c2)cc1OC`, which IC50 is on record?
A: Its IC50 is 340 µM.

Q: Which IC50 does the source give for `COc1cc(N)c(C(=O)Nc2cccc(C(F)(F)F)c2)cc1OC` here?
A: The IC50 was 470 µM.

Q: Which IC50 does the source give for `COc1cccc(NC(=O)c2cc(OC)c(OC)cc2N)c1` here?
A: Its IC50 is 200 µM.

Q: How did the IC50 turn out when `COc1cc(N)c(C(=N)Nc2cccc(Cl)c2)cc1OC` was run?
A: The IC50 was 460 µM.

Q: With `COc1cc(N)c(C(=N)Nc2cccc(Br)c2)cc1OC` as the compound, how does the IC50 read?
A: The IC50 was 300 µM.

Q: Which IC50 does the source give for `COc1cc2c(cc1OC)C(Nc1cccc(Cl)c1)=NC(C)(C)N2` here?
A: Its IC50 is 200 µM.

Q: Which IC50 does the source give for `COc1cccc(NC2=NC(C)(C)Nc3cc(OC)c(OC)cc32)c1` here?
A: Its IC50 is 320 µM.

Q: With `COc1cc2c(cc1OC)C(Nc1cccc(Br)c1)=NC(C)(C)N2` as the compound, how does the IC50 read?
A: The IC50 was 130 µM.

Q: How did the IC50 turn out when `COc1cc(N)c(C(=N)Nc2ccc(F)c(Cl)c2)cc1OC` was run?
A: Its IC50 is 200 µM.

Q: `COc1cccc(NC(=N)c2cc(OC)c(OC)cc2N)c1` was tested. Which IC50 did it give?
A: The IC50 was 340 µM.

Q: `COc1cc2c(cc1OC)C(Nc1ccc(F)c(Cl)c1)=NC(C)(C)N2` was tested. Which IC50 did it give?
A: The IC50 was 90 µM.
